From PubChem BioAssay
Apaf-1 act: activates human Apaf-1 apoptosome; activity change, negative = activation, % at 20 µM; AID 489031; Apaf-1 apoptosome caspase-3 activation, DEVD-Rh110 fluorescence; active compounds read low; actives 0.31% (n = 330,000);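 active means activity change at or below -40% at 20 µM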
Target sequence (O14727 whole entry, looked up): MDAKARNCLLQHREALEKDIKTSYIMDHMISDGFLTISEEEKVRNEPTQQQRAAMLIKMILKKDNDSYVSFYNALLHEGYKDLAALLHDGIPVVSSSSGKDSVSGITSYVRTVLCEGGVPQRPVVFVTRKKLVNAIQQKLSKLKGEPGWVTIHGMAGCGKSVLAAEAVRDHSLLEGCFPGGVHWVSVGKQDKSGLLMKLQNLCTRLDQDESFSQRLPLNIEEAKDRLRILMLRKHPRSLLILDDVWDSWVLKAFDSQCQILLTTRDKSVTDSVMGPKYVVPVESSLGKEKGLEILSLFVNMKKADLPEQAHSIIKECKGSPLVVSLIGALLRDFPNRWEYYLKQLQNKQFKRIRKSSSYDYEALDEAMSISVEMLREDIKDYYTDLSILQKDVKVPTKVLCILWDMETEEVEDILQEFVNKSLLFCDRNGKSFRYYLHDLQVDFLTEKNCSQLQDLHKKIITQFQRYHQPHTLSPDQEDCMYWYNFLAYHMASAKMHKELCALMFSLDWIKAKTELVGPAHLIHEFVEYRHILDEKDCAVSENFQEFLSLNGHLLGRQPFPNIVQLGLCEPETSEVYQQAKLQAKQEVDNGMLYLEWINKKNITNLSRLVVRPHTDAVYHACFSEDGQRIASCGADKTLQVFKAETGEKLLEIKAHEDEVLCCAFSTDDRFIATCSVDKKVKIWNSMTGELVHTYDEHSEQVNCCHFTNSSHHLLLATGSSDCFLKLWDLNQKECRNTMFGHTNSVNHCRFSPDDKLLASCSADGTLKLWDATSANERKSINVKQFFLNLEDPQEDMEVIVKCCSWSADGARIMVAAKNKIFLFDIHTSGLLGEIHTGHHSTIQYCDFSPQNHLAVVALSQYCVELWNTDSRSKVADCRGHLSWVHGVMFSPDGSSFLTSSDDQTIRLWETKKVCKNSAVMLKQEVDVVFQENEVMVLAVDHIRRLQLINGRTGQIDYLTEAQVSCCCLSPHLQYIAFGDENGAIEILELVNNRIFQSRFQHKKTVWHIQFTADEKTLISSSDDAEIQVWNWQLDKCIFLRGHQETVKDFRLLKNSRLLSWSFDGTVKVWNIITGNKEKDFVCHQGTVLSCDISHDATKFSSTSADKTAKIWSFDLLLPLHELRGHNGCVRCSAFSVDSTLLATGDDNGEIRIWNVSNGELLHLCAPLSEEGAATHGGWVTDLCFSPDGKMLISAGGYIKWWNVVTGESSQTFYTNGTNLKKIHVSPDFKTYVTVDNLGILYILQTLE
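Schedule: 30 min preincubation, 50 min reaction, room temperature / System: biochemical Apaf-1 apoptosome reconstitution / Medium: 20 mM HEPES pH 7.5 with CHAPS, BSA / Evaluation: Caspase-3 cleavage activity downstream of Apaf-1 activation / Detection: Caspase-3-released Rh110 fluorescence, 540 nm emission, 480 nm excitation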
Rh110 act interf: Rh110 signal interference in Apaf-1 activator counter-screen; shares compounds with Apaf-1 act; Rh110 fluorescence interference, quenched caspase reaction, Ex480/Em540; fluorescence interference (activity change), % at 20 µM, hits read low; 980 tested, under 10 active; AID 504616;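 active means mean activity change at or below -40% when tested at 20 µM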
Apaf-1 act conf2: confirmation of human Apaf-1 activators; shares compounds with Apaf-1 act; reconstituted apoptosome caspase-3 activity, DEVD-Rh110 fluorescence; active compounds read low; activity change, negative = activation, % at 20 µM; actives 5% (n = 980); AID 504617;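 active means mean activity change at or below -40%, meaning activation of 40% or more, at 20 µM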
Numbers without * were called inactive. Not all results are given here.

SMILES | Apaf-1 act | others
COCCCn1c(N)c(C(=O)NCCC(C)C)c2nc3ccccc3nc21 | 91
CCCCn1c(NC(=O)c2ccc(Br)o2)c(C(=O)OCC)c2nc3ccccc3nc21 | 79
O=[N+]([O-])c1ccc(N2CCCNCC2)c2ncccc12 | 45
CCCCN1C(=N)C(CC)(CC)C(=O)NC1=O | -42* | Rh110 act interf=4;Apaf-1 act conf2=8
Ic1ccccc1CN[C@@H]1C2CCN(CC2)[C@@H]1C(c1ccccc1)c1ccccc1 | 50
COC(=O)c1nc(-c2ccc3c(n2)C(=O)C(N)=C(OC)C3=O)c(N)c(-c2ccc(OC)c(OC)c2O)c1C | 89
CCCNC(=O)c1c(N)n(CC2CCCO2)c2nc3ccccc3nc12 (stereo not given) | 93
CCCCOP(=O)(CN1CCOCC1)OCCCC | -278* | Rh110 act interf=2;Apaf-1 act conf2=7
O=S1(=O)N(CCN2CC=C(c3c[nH]c4cc(F)ccc34)CC2)c2cccc3c2N1CCC3 | 51
O=[N+]([O-])c1ccc(NCCCN2CCOCC2)c2ncccc12 | 40
COCCCn1c(N)c(C(=O)NCc2ccco2)c2nc3ccccc3nc21 | 95
NCCc1ccc(OCc2ccccc2)c(OCc2ccccc2)c1 | 46
COc1cc2c(cc1O)C[C@H]1NCCc3cc4c(c-2c31)OCO4 | 71
O=C1N(CN2CCOCC2)c2ccccc2C1(O)c1c[nH]c2ccccc12 (stereo not given) | -80* | Rh110 act interf=9;Apaf-1 act conf2=9
COCCCn1c(N)c(C(=O)Nc2ccccc2)c2nc3ccccc3nc21 | 51
COc1cc2c(cc1O)[C@@H]1Cc3ccc(OC)c(O)c3CN1CC2 | 93
CC(C)CC(N(C)C)C1(c2ccc(Cl)cc2)CCC1 (stereo not given) | 5
COCCCn1c(N)c(C(=O)OC(C)COC)c2nc3ccccc3nc21 (stereo not given) | 74
COC(=O)C1=C(c2cccc(OCc3ccccc3)c2)C[C@@H]2CC[C@H]1N2C(=O)NC1CCN(Cc2ccccc2)CC1 | 48
N=c1n(CCO)c2ccccc2n1Cc1ccccc1 | -113* | Rh110 act interf=8;Apaf-1 act conf2=11
Nc1c(C(=O)OCc2ccccc2)c2nc3ccccc3nc2n1Cc1cccs1 | 86
COC(=O)C1=C(c2ccc(F)cc2OCc2ccccc2)C[C@@H]2CC[C@H]1N2C(=O)NC1CCN(Cc2ccccc2)CC1 | 53
NS(=O)(=O)c1ccc(N=Nc2c(O)[nH]c(=S)[nH]c2=O)cc1 | -138* | Rh110 act interf=4;Apaf-1 act conf2=4
C=CCN1C(=O)NC(=O)C(Cc2ccc(OC)c(OC)c2)C1=O (stereo not given) | -549* | Rh110 act interf=6;Apaf-1 act conf2=15
CC(C)[C@H]1C(=O)N2CCC[C@H]2[C@]2(O)O[C@](NC(=O)[C@@H]3C=C4c5cccc6[nH]cc(c56)C[C@H]4N(C)C3)(C(C)C)C(=O)N12 | 95
SMILES | Apaf-1 act | others
COCCCn1c(N)c(C(=O)Nc2sc3c(c2C(=O)OC)CCCC3)c2nc3ccccc3nc21 | 90
COC(=O)C1=C(c2ccc(Cl)c(C(F)(F)F)c2)C[C@@H]2CC[C@H]1N2C(=O)NCCOc1ccc(OC)cc1 | 40
COCCNC(=O)c1c(NC(=O)c2ccco2)n(Cc2ccccc2)c2nc3ccccc3nc12 | 53
Cn1ncnc2c(=O)n(C)c(=O)nc1-2 | 99
Cc1[nH]n(-c2ccccc2)c(=O)c1C(c1ccc([N+](=O)[O-])cc1)c1c(C)[nH]n(-c2ccccc2)c1=O | 79
COc1ccc2c(c1)NP(=S)(Oc1ccccc1)N2 (stereo not given) | 50
CN[C@H]1C[C@H]2O[C@@](C)([C@H]1OC)n1c3ccccc3c3c4c(c5c6ccccc6n2c5c31)C(=O)NC4 | 51
CCC(C)NC(=O)c1c(N)n(Cc2ccc3c(c2)OCO3)c2nc3ccccc3nc12 (stereo not given) | 96
O=c1[nH]c2ccccc2n1CCCN1CCC(n2c(=O)[nH]c3cc(Cl)ccc32)CC1 | -41* | Rh110 act interf=4;Apaf-1 act conf2=4
CC(NC(C)(C)C)C(=O)c1cccc(Cl)c1 (stereo not given) | -8
Nc1c(C(=O)NCCN2CCOCC2)c2nc3ccccc3nc2n1Cc1ccccc1 | 82
CC(Cc1ccccc1)NC(=O)NC(C)Cc1ccccc1 (stereo not given) | -182* | Rh110 act interf=-8;Apaf-1 act conf2=5
CCCCCCCCCCCCCCCC[N+](C)(C)C | 85
N#Cc1ccc(/C=C/C(=O)O)cc1 | -499* | Rh110 act interf=9;Apaf-1 act conf2=9
CCCN1CCc2cc(O)cc3c2[C@H]1Cc1ccc(O)c(O)c1-3 | 45
CC(C)OCCCNC(=O)c1c(N)n(CC2CCCO2)c2nc3ccccc3nc12 (stereo not given) | 94
CCC(C)NC(=O)c1c(N)n(CC2CCCO2)c2nc3ccccc3nc12 (stereo not given) | 94
C[n+]1c(-c2ccccc2)c2cc(N)ccc2c2ccc(N)cc21 | 98
O=[N+]([O-])c1ccc(NCc2ccc(Cl)cc2)c2ccncc12 | 79
CN1CCc2cc3c(c4c2C1Cc1ccccc1-4)OCO3 (stereo not given) | 91
